Tests used:
[1] = Binding affinity to hairpin double stranded DNA AT base pair in sodium cacodylate buffer at pH 6.8 assessed as triplex-forming ability measuring melting temperature after by UV melting experiment
Method in brief: (§1)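 TFO and hairpin dsDNA target, each strand at 1.89 μM final, in 10 mM sodium cacodylate (pH 6.8) with 100 mM KCl and 50 mM MgCl₂. Annealed in boiling water, then cooled slowly to 5 °C. Melting was followed at 260 nm from 5 to 90 °C at 0.5 °C/min. Tm was taken by the two-point average method, mean of three independent runs.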

[2] = Binding affinity to hairpin double stranded DNA GC base pair in sodium cacodylate buffer at pH 6.8 assessed as triplex-forming ability measuring melting temperature after by UV melting experiment; method in brief: as §1
[3] = Binding affinity to hairpin double stranded DNA CG base pair in sodium cacodylate buffer at pH 6.8 assessed as triplex-forming ability measuring melting temperature after by UV melting experiment; method in brief: as §1
[4] = Binding affinity to hairpin double stranded DNA TA base pair in sodium cacodylate buffer at pH 6.8 assessed as triplex-forming ability measuring melting temperature after by UV melting experiment; method in brief: as §1

Tm [1] [°C]	Tm [2] [°C]	Tm [3] [°C]	Tm [4] [°C]	Structure (SMILES)
19	19	23	22	Cc1cn([C@H]2C[C@H](O[PH](OCCC#N)(OC[C@H]3O[C@@H](n4cc(C)c(=O)[nH]c4=O)C[C@@H]3O[PH](OCCC#N)(OC[C@H]3O[C@@H](n4cc(C)c(=O)[nH]c4=O)C[C@@H]3O[PH](OCCC#N)(OC[C@H]3O[C@@H](n4cc(C)c(=O)[nH]c4=O)C[C@@H]3O[PH](OCCC#N)(OC[C@H]3O[C@@H](n4cc(C)c(=O)[nH]c4=O)C[C@@H]3O[PH](OCCC#N)(OC(C)[C@H]3O[C@@H](n4ccc(N)nc4=O)C[C@@H]3O[PH](OCCC#N)(OC[C@H]3O[C@@H](n4cc(C)c(=O)[nH]c4=O)C[C@@H]3O[PH](OCCC#N)(OC[C@H]3O[C@@H](CCc4cn(-c5ccc(CO)cc5)nn4)C[C@@H]3OP(=O)(O)OC[C@H]3O[C@@H](n4cc(C)c(=O)[nH]c4=O)C[C@@H]3O[PH](OCCC#N)(OC(C)[C@H]3O[C@@H](n4ccc(N)nc4=O)C[C@@H]3O[PH](OCCC#N)(OC[C@H]3O[C@@H](n4cc(C)c(=O)[nH]c4=O)C[C@@H]3O[PH](OCCC#N)(OC(C)[C@H]3O[C@@H](n4ccc(N)nc4=O)C[C@@H]3O[PH](OCCC#N)(OC[C@H]3O[C@@H](n4cc(C)c(=O)[nH]c4=O)C[C@@H]3O[PH](OCCC#N)(OC(C)[C@H]3O[C@@H](n4ccc(N)nc4=O)C[C@@H]3O[PH](OCCC#N)(OC[C@H]3O[C@@H](n4cc(C)c(=O)[nH]c4=O)C[C@@H]3O)N(C(C)C)C(C)C)N(C(C)C)C(C)C)N(C(C)C)C(C)C)N(C(C)C)C(C)C)N(C(C)C)C(C)C)N(C(C)C)C(C)C)N(C(C)C)C(C)C)N(C(C)C)C(C)C)N(C(C)C)C(C)C)N(C(C)C)C(C)C)N(C(C)C)C(C)C)N(C(C)C)C(C)C)N(C(C)C)C(C)C)[C@@H](CO)O2)c(=O)[nH]c1=O (stereo partly specified)
21	21	22	22	Cc1cn([C@H]2C[C@H](O[PH](OCCC#N)(OC[C@H]3O[C@@H](n4cc(C)c(=O)[nH]c4=O)C[C@@H]3O[PH](OCCC#N)(OC[C@H]3O[C@@H](n4cc(C)c(=O)[nH]c4=O)C[C@@H]3O[PH](OCCC#N)(OC[C@H]3O[C@@H](n4cc(C)c(=O)[nH]c4=O)C[C@@H]3O[PH](OCCC#N)(OC[C@H]3O[C@@H](n4cc(C)c(=O)[nH]c4=O)C[C@@H]3O[PH](OCCC#N)(OC(C)[C@H]3O[C@@H](n4ccc(N)nc4=O)C[C@@H]3O[PH](OCCC#N)(OC[C@H]3O[C@@H](n4cc(C)c(=O)[nH]c4=O)C[C@@H]3O[PH](OCCC#N)(OC[C@H]3O[C@@H](CCc4cn(-c5cccc(O)c5)nn4)C[C@@H]3OP(=O)(O)OC[C@H]3O[C@@H](n4cc(C)c(=O)[nH]c4=O)C[C@@H]3O[PH](OCCC#N)(OC(C)[C@H]3O[C@@H](n4ccc(N)nc4=O)C[C@@H]3O[PH](OCCC#N)(OC[C@H]3O[C@@H](n4cc(C)c(=O)[nH]c4=O)C[C@@H]3O[PH](OCCC#N)(OC(C)[C@H]3O[C@@H](n4ccc(N)nc4=O)C[C@@H]3O[PH](OCCC#N)(OC[C@H]3O[C@@H](n4cc(C)c(=O)[nH]c4=O)C[C@@H]3O[PH](OCCC#N)(OC(C)[C@H]3O[C@@H](n4ccc(N)nc4=O)C[C@@H]3O[PH](OCCC#N)(OC[C@H]3O[C@@H](n4cc(C)c(=O)[nH]c4=O)C[C@@H]3O)N(C(C)C)C(C)C)N(C(C)C)C(C)C)N(C(C)C)C(C)C)N(C(C)C)C(C)C)N(C(C)C)C(C)C)N(C(C)C)C(C)C)N(C(C)C)C(C)C)N(C(C)C)C(C)C)N(C(C)C)C(C)C)N(C(C)C)C(C)C)N(C(C)C)C(C)C)N(C(C)C)C(C)C)N(C(C)C)C(C)C)[C@@H](CO)O2)c(=O)[nH]c1=O (stereo partly specified)
21	21	26	27	CC(=O)N1CCCc2ccc(-n3cc(CC[C@H]4C[C@H](OP(=O)(O)OC[C@H]5O[C@@H](n6cc(C)c(=O)[nH]c6=O)C[C@@H]5O[PH](OCCC#N)(OC(C)[C@H]5O[C@@H](n6ccc(N)nc6=O)C[C@@H]5O[PH](OCCC#N)(OC[C@H]5O[C@@H](n6cc(C)c(=O)[nH]c6=O)C[C@@H]5O[PH](OCCC#N)(OC(C)[C@H]5O[C@@H](n6ccc(N)nc6=O)C[C@@H]5O[PH](OCCC#N)(OC[C@H]5O[C@@H](n6cc(C)c(=O)[nH]c6=O)C[C@@H]5O[PH](OCCC#N)(OC(C)[C@H]5O[C@@H](n6ccc(N)nc6=O)C[C@@H]5O[PH](OCCC#N)(OC[C@H]5O[C@@H](n6cc(C)c(=O)[nH]c6=O)C[C@@H]5O)N(C(C)C)C(C)C)N(C(C)C)C(C)C)N(C(C)C)C(C)C)N(C(C)C)C(C)C)N(C(C)C)C(C)C)N(C(C)C)C(C)C)[C@@H](CO[PH](OCCC#N)(O[C@H]5C[C@H](n6cc(C)c(=O)[nH]c6=O)O[C@@H]5CO[PH](OCCC#N)(O[C@H]5C[C@H](n6ccc(N)nc6=O)O[C@@H]5C(C)O[PH](OCCC#N)(O[C@H]5C[C@H](n6cc(C)c(=O)[nH]c6=O)O[C@@H]5CO[PH](OCCC#N)(O[C@H]5C[C@H](n6cc(C)c(=O)[nH]c6=O)O[C@@H]5CO[PH](OCCC#N)(O[C@H]5C[C@H](n6cc(C)c(=O)[nH]c6=O)O[C@@H]5CO[PH](OCCC#N)(O[C@H]5C[C@H](n6cc(C)c(=O)[nH]c6=O)O[C@@H]5CO[PH](OCCC#N)(O[C@H]5C[C@H](n6cc(C)c(=O)[nH]c6=O)O[C@@H]5CO)N(C(C)C)C(C)C)N(C(C)C)C(C)C)N(C(C)C)C(C)C)N(C(C)C)C(C)C)N(C(C)C)C(C)C)N(C(C)C)C(C)C)N(C(C)C)C(C)C)O4)nn3)cc21 (stereo partly specified)
21	20	24	22	Cc1cn([C@H]2C[C@H](O[PH](OCCC#N)(OC[C@H]3O[C@@H](n4cc(C)c(=O)[nH]c4=O)C[C@@H]3O[PH](OCCC#N)(OC[C@H]3O[C@@H](n4cc(C)c(=O)[nH]c4=O)C[C@@H]3O[PH](OCCC#N)(OC[C@H]3O[C@@H](n4cc(C)c(=O)[nH]c4=O)C[C@@H]3O[PH](OCCC#N)(OC[C@H]3O[C@@H](n4cc(C)c(=O)[nH]c4=O)C[C@@H]3O[PH](OCCC#N)(OC(C)[C@H]3O[C@@H](n4ccc(N)nc4=O)C[C@@H]3O[PH](OCCC#N)(OC[C@H]3O[C@@H](n4cc(C)c(=O)[nH]c4=O)C[C@@H]3O[PH](OCCC#N)(OC[C@H]3O[C@@H](CCc4cn(-c5ccccc5)nn4)C[C@@H]3OP(=O)(O)OC[C@H]3O[C@@H](n4cc(C)c(=O)[nH]c4=O)C[C@@H]3O[PH](OCCC#N)(OC(C)[C@H]3O[C@@H](n4ccc(N)nc4=O)C[C@@H]3O[PH](OCCC#N)(OC[C@H]3O[C@@H](n4cc(C)c(=O)[nH]c4=O)C[C@@H]3O[PH](OCCC#N)(OC(C)[C@H]3O[C@@H](n4ccc(N)nc4=O)C[C@@H]3O[PH](OCCC#N)(OC[C@H]3O[C@@H](n4cc(C)c(=O)[nH]c4=O)C[C@@H]3O[PH](OCCC#N)(OC(C)[C@H]3O[C@@H](n4ccc(N)nc4=O)C[C@@H]3O[PH](OCCC#N)(OC[C@H]3O[C@@H](n4cc(C)c(=O)[nH]c4=O)C[C@@H]3O)N(C(C)C)C(C)C)N(C(C)C)C(C)C)N(C(C)C)C(C)C)N(C(C)C)C(C)C)N(C(C)C)C(C)C)N(C(C)C)C(C)C)N(C(C)C)C(C)C)N(C(C)C)C(C)C)N(C(C)C)C(C)C)N(C(C)C)C(C)C)N(C(C)C)C(C)C)N(C(C)C)C(C)C)N(C(C)C)C(C)C)[C@@H](CO)O2)c(=O)[nH]c1=O (stereo partly specified)
